Legend:
human calmodulin (human) = human calmodulin (human) (UniProt P0DP23); assay: native gel or EMSA
human CaM (calmodulin) = human CaM (calmodulin) (Homo sapiens, UniProt P0DP23); assay: Native gel titration of CaM with peptide; assay type: binding; conditions: presence of calcium ions; from Kd,app by native gel densitometry
Procedure, shortened: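 Bacterially expressed CaM (E. coli Rosetta (DE3), calcium-dependent phenyl-Sepharose purification) held at 35 μM, calcium present, with synthetic IQ-motif peptide at 18–350 μM; incubated 1 h at 22°C. Native 15% polyacrylamide gel in Tris/glycine pH 8.8, Coomassie-stained. Fraction bound = complex band/(complex + free CaM), background-corrected densitometry. Means of three independent experiments fitted to hyperbolic binding equation; Kd,app ± S.E.M. from fit.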

| Kd (human calmodulin (human)) [µM] | Ranking of affinity for CaM (human CaM (calmodulin)) | Substance |
| --- | --- | --- |
| 27 |  | 3IQ2, peptide of the second IQ-motif of human IQGAP3 |
|  | followed by 3IQ4 | Ac-KNVNSIVKIQAFFRARKAQDDYR-NH2 [3IQ4] |
| 65 |  | 3IQ4, peptide of the fourth IQ-motif of human IQGAP3 |
| 76 |  | 3IQ3, peptide of the third IQ-motif of human IQGAP3 |
